# Experimental data collected from several papers.
# Each line is one published result; the experiments were not run side by side.
# Organism: Hepatitis C virus
# Read-out: viral replication
# Mode: inhibitor
Compound,method,cell line,strain,time,notes,EC50
CCC(=O)Nc1cc(C(=O)Nc2ccc(CN3CCN(C)CC3)c(C(F)(F)F)c2)ccc1OC,qPCR,Huh7.5,GETYPE2A,72 h,,< 1500 nM
C[C@H](NC(=O)OCc1ccccc1)C(=O)Nc1ccc(C2S/C(=N\c3cccc(F)c3)N(Cc3ccco3)C2=O)cc1 (stereo partly drawn),,Huh-7,GETYPE1B,,replicon,570 nM
CN1CCN(C(c2ccccc2)c2ccc(Cl)cc2)CC1 (racemic),,Huh-7.5.1,GETYPE2A,48 h,replicon,44 nM
COC(=O)N[C@H](C(=O)N1CCC[C@H]1c1ncc(-c2ccc(-c3ccc(-c4cnc([C@@H]5CCCN5C(=O)[C@@H](NC(=O)OC)C(C)C)[nH]4)cc3)cc2)[nH]1)C(C)C,,,GETYPE2A,,replicon,0.103 nM
O=C1OC[C@H]2OC(O)[C@H](O)[C@@H](O)[C@@H]2OC(=O)c2cc(O)c(O)c(O)c2-c2c(O)c(O)c3oc(=O)c4c(c(O)c(O)c5oc(=O)c2c3c54)-c2c1cc(O)c(O)c2O (mixture of isomers),,Huh-7,GETYPE2A,48 h,replicon,> 150000 nM
CCC(CC)COC(=O)[C@H](C)N[P@](=O)(OC[C@H]1O[C@@](C#N)(c2ccc3c(N)ncnn23)[C@H](O)[C@@H]1O)Oc1ccccc1,,Huh7.5,GETYPE3 GETYPE3A,,replicon,190 nM
COc1nc(N)nc2c1ncn2[C@@H]1O[C@H](COP(=O)(N[C@@H](C)C(=O)OCC(C)(C)C)Oc2cccc3ccccc23)[C@@H](O)[C@@]1(C)O (stereo partly drawn),,,GETYPE1A,96 h,replicon,1.4 nM
C=C1/C(=C\C=C2/CCC[C@]3(C)[C@@H]([C@H](C)CCCC(C)(C)O)CC[C@@H]23)C[C@@H](O)C[C@@H]1O,luciferase,,GETYPE2A,72 h,replicon,5430 nM
O=c1oc2c(O)c(O)cc3c(=O)oc4c(O)c(O)cc1c4c23,,Huh-7,GETYPE2A,48 h,replicon,~60000 nM
CC(C)(C)OC(=O)N[C@H]1CCCCC/C=C\[C@@H]2C[C@@]2(C(=O)NS(=O)(=O)C2CC2)NC(=O)[C@@H]2C[C@@H](OC(=O)N3Cc4cccc(F)c4C3)CN2C1=O,,Huh-7,GETYPE1A GETYPE1B,96 h,replicon,0.57 nM
C=C1CC[C@H](O)C/C1=C/C=C1\CCC[C@]2(C)[C@@H]([C@H](C)/C=C/[C@H](C)C(C)C)CC[C@@H]12,luciferase,BM4-5,GETYPE1B,72 h,replicon,12800 nM
CC(C)(CO)C(=O)SCCOP(=O)(NCc1ccccc1)OC[C@H]1O[C@@H](n2cnc3c(=O)[nH]c(N)nc32)[C@](C)(O)[C@@H]1O (mixture of isomers),,Huh-7,GETYPE1,,replicon,300 nM
